Assays:
Experiment in all cases: chemiluminescence
Type in all cases: binding
[1] = molecular target: TcYcgR; details: read-out: KD^a; 50 nM protein; 50 mM HEPES pH 7.2, 100 mM KCl, 10 mM DTT, 0.1% BSA; 28 °C
In short: (§1)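 Purified from E. coli co-expressing the c-di-GMP phosphodiesterase PdeH. Biosensor (YcgR domain inserted at the 91/92 site of split RLuc8) at 50 nM with c-di-GMP in 100 µL, equilibrated ≥10 min at 28 °C. Injected 20 µL of 60 µM coelenterazine-h in 50 mM HEPES pH 7.2, 100 mM KCl, 300 mM ascorbate. Total luminescence integrated 10 s after a 3 s delay.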

[2] = molecular target: TbYcgR; details: read-out: KD^a; 50 nM protein; 50 mM HEPES pH 7.2, 100 mM KCl, 10 mM DTT, 0.1% BSA; 28 °C
In short: as §1

[3] = molecular target: T1, EcYcgR (Escherichia coli, UniProt P76010)
T1 sequence (P76010 1-244): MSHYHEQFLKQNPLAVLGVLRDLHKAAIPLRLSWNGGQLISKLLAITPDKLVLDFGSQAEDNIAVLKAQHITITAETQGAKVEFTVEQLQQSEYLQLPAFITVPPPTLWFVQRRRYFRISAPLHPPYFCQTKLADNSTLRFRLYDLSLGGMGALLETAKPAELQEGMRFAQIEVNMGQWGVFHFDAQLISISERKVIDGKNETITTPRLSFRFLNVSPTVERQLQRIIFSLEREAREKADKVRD
In short: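 Then 20 µL of 60 µM coelenterazine-h (in HEPES/KCl/300 mM ascorbate, equilibrated at RT for at least 30 min) was injected. Total luminescence was integrated for 10 s after a 3 s delay at 28 °C.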

[4] = molecular target: TmYcgR; details: read-out: KD^a; 50 nM protein; 50 mM HEPES pH 7.2, 100 mM KCl, 10 mM DTT, 0.1% BSA; 28 °C
In short: as §1

[5] = molecular target: ToYcgR; details: read-out: KD^a; 50 nM protein; 50 mM HEPES pH 7.2, 100 mM KCl, 10 mM DTT, 0.1% BSA; 28 °C
In short: as §1

[6] = molecular target: BtYcgR; details: read-out: KD^a; 50 nM protein; 50 mM HEPES pH 7.2, 100 mM KCl, 10 mM DTT, 0.1% BSA; 28 °C
In short: as §1

[7] = molecular target: TuYcgR; details: read-out: KD^a; 50 nM protein; 50 mM HEPES pH 7.2, 100 mM KCl, 10 mM DTT, 0.1% BSA; 28 °C
In short: as §1

[8] = molecular target: CpYcgR; details: read-out: KD^a; 50 nM protein; 50 mM HEPES pH 7.2, 100 mM KCl, 10 mM DTT, 0.1% BSA; 28 °C
In short: as §1

[9] = molecular target: PtYcgR; details: read-out: KD^a; 50 nM protein; 50 mM HEPES pH 7.2, 100 mM KCl, 10 mM DTT, 0.1% BSA; 28 °C
In short: as §1

[10] = molecular target: CbYcgR; details: read-out: KD^a; 50 nM protein; 50 mM HEPES pH 7.2, 100 mM KCl, 10 mM DTT, 0.1% BSA; 28 °C
In short: as §1

[11] = molecular target: BvYcgR; details: read-out: KD^a; 50 nM protein; 50 mM HEPES pH 7.2, 100 mM KCl, 10 mM DTT, 0.1% BSA; 28 °C
In short: as §1

[12] = molecular target: DnYcgR; details: read-out: KD^a; 50 nM protein; 50 mM HEPES pH 7.2, 100 mM KCl, 10 mM DTT, 0.1% BSA; 28 °C
In short: as §1

`Nc1nc2c(ncn2[C@@H]2O[C@@H]3COP(=O)(O)O[C@H]4[C@@H](O)[C@H](n5cnc6c(=O)[nH]c(N)nc65)O[C@@H]4COP(=O)(O)O[C@H]3[C@H]2O)c(=O)[nH]1` [c-di-GMP] gave a Kd [1] of 0.059 ± 0.002 µM, a Kd [2] of less than 0.05 µM and a Kd [3] of 0.354 ± 0.018 µM. It also gave a Kd [4] of less than 0.05 µM, a Kd [5] of 0.379 ± 0.023 µM and a Kd [6] of 0.286 ± 0.017 µM. It also gave a Kd [7] of less than 0.05 µM, a Kd [8] of less than 0.05 µM and a Kd [9] of less than 0.05 µM. It also gave a Kd [10] of less than 0.05 µM, a Kd [11] of 0.105 ± 0.002 µM and a Kd [12] of 0.303 ± 0.015 µM.

From PMC6054565 (ACS chemical biology, 2018)
